The values that follow come from PubChem BioAssay.

Assay [1] in a line: inhibitors of TNFa-induced NFkB p65 translocation, primary screen, imaging, HUVEC, MLSMR starter and 10KST1 sets (AID 438;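 active means inhibition above 20% together with a positive visual image hit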;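 further: compound added about 3h40 before a 20 min TNFalpha stimulation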;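 on inhibition: signal is the nuclear over cytoplasmic p65 intensity ratio per well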). As to conditions: HUVEC TNFa-induced p65 nuclear translocation; cell count: measured here: nuclei count (cytotoxicity indicator), at 2.08 µM; inhibition: at 2 µM, stronger effect = higher value, 0% TNFa-plus-vehicle, 100% no-TNFa wells.
Assay [2] is described as follows: inhibitors of mutant huntingtin aggregation, primary screen, imaging, exon1htt(103Q)mCFP cells, high-content imaging (AID 483;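 active means visual image review flags a hit and inhibition of aggregation exceeds 20%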;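 further: compound exposure lasted 3 days before fixation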;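 on nuclei count: percent of the per-plate median nuclei count of sample wells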). As to conditions: exon1htt(103Q)mCFP cell line, aggregate imaging, at 2 µM; inhibition of aggregation: stronger effect = higher value; nuclei count: measured here: cell count, toxicity.
The nature of assay [3]: inhibitors of E-selectin induction by TNFa, primary screen, imaging, HUVEC, immunofluorescence, MLSMR starter and 10KST1 sets (AID 487;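 active means visually confirmed hit in the image check and inhibition above 20%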;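 on inhibition: signal is fraction of cell area covered by stained E-selectin grains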;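 on nuclei count: 100% = median nuclei count of all wells on the same plate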). As to conditions: HUVEC TNFalpha-induced E-selectin immunofluorescence imaging, at 2 µM; inhibition: stronger effect = higher value; nuclei count: measured here: cell number, toxicity.
Assay [4] addresses Voltage-gated potassium channel subunit beta-2 (Rattus norvegicus) (UniProt P62483). Description: KvBeta enzyme negative modulators, primary screen, biochemical, NADPH fluorescence (AID 622;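 active means fluorescence slope higher than the sample average by over 3 SD, cut at about -0.22 in these data, passing the limit was not always enough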;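 further: slope of raw intensity against log time taken from 70 to 1610 s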). The following applies: recombinant KvBeta, 4-cyanobenzaldehyde reduction, at 10 µM, stronger effect = higher value.
Assay [5] has the same target. Description: KvBeta positive modulators, primary screen, biochemical, NADPH fluorescence (AID 623;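 active means NADPH fluorescence slope more negative than the mean of all samples by about 3 SD, 99.7% confidence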;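 further: fluorescence intensity change per second fitted from 20 to 320 s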). As to conditions: Recombinant KvBeta, NADPH fluorescence decrease slope, 10 min; at 10 µM; stronger effect = lower value.
For assay [6], the target named is Muscarinic acetylcholine receptor M4 (Homo sapiens) (UniProt P08173). As to the kind of experiment: compounds altering M4/GIRK thallium flux, either direction, primary screen, M4 allosteric agonist project, cell-based, HEK293 M4/GIRK, BTC-AM (AID 625;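 active means fluorescence slope after compound addition differing from the mean of all tested samples at 99.7% confidence, mostly higher but some lower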;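 further: thallium influx through GIRK channels coupled to M4 in HEK293 cells with BTC-AM dye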). The following applies: at 10 µM, actives lie on both sides. In outline: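 Material – HEK293 cells with M4 receptor and GIRK channels · Buffer or medium – pH 7.3 thallium assay buffer · Doses – one dose, 10 µM final · Timing – cells overnight at 37 °C, BTC-AM loading 1 h, reads 2 min total · Measured by – kinetic fluorescence with BTC-AM dye · Controls – carbachol and DMSO controls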

A short description of assay [7]: inhibitors of Sendai virus-induced IRF3 signaling, primary screen, TLR/RLR signaling modifier project, cell-based, Sendai virus stimulus, luciferase, 10K MLSCN set (AID 602276).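 Further: firefly luciferase from ISG56 promoter only with Renilla not read in this screen; 0% = Sendai virus plus DMSO and 100% = medium plus DMSO without virus.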 As to conditions: HEK293 RL24 IRF3 luciferase reporter, at 10 µM, stronger effect = higher value. Background: A reporter such as luciferase makes a cellular process visible.
A short description of assay [8]: inhibitors of poly I:C-induced TLR3 signaling, primary screen, cell-based, poly I:C stimulus, luciferase, 10K MLSCN set (AID 602277;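 active means inhibition of the reporter signal at or above 50%; inactive means inhibition below 50%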). As to conditions: HEK293-TLR3 RL24 IRF3 luciferase reporter, at 10 µM, stronger effect = higher value.

Active and inactive are the calls of the source.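 How the source made its calls, unless noted: active means inhibition at or above 50% at 10 µM; inactive means inhibition below 50%.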

Voltage-gated potassium channel subunit beta-2 (Rattus norvegicus), sequence (P62483 whole entry, looked up): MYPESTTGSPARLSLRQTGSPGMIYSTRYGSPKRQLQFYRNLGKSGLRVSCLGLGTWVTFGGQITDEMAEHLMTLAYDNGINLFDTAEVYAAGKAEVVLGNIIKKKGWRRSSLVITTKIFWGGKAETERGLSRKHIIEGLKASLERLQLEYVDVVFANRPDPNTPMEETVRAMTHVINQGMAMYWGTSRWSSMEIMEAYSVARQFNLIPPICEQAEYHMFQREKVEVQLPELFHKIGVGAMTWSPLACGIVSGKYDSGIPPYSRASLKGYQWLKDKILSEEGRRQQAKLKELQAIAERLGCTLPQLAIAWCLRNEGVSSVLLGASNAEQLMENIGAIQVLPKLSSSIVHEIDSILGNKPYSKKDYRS
Muscarinic acetylcholine receptor M4 (Homo sapiens), sequence (P08173 whole entry, looked up): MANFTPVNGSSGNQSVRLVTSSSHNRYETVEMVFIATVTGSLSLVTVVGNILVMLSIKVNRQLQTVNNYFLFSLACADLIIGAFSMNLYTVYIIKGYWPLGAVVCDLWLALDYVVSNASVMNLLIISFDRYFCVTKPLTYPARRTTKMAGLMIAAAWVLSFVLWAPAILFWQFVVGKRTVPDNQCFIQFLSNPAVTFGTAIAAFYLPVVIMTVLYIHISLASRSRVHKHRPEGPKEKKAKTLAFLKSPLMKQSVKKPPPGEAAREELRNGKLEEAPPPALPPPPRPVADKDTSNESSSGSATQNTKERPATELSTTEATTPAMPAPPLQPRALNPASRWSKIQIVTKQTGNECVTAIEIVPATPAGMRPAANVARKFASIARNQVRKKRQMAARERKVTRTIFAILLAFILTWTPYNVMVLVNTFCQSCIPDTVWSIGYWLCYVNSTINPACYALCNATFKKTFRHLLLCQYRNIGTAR

Turning to `O=C(NC12CC3CC(CC(C3)C1)C2)C1CCCN1C(=O)NC1CCCCC1` (configuration not stated), the cell count in assay [1] was 559. Moreover, the inhibition (as a rule, the change of the read-out against control, counted positive when it falls) in assay [1] was -1.3% (inactive); in assay [3] it was -17.6% (inactive); in assay [7], -2.83% (inactive); in assay [8] it was 28.4% (inactive). Further, in assay [2], the inhibition of aggregation is 15.8% (inactive). The nuclei count in assay [2] came to 96.2%; in assay [3], 110%. Also, the fluorescence slope in assay [4] was -0.284 (inactive); in assay [6], 0.00682 (inactive). The NADPH fluorescence slope in assay [5] was -3.2e-05 (inactive).

As for `COc1ccc(CN2C(=O)C(O)(CC(=O)c3c(C)n[nH]c3C)c3ccccc32)cc1OC` (configuration not stated), the cell count in assay [1] turned out to be 264. The inhibition in assay [1] is -12.6% (inactive); in assay [3], -27.7% (inactive); in assay [7] it was 15.2% (inactive); in assay [8], 9.8% (inactive). Further, in assay [2], the inhibition of aggregation is -2.3% (inactive). Moreover, the figures for the nuclei count in assay [2] and in assay [3] were 92.8% and 97.3%, respectively. Also, the fluorescence slope in assay [4] is -0.481 (inactive); in assay [6], 0.00507 (inactive). For the same compound, the NADPH fluorescence slope in assay [5] is -4.5e-05 (inactive).

On to `CCn1c(=O)cc(SCC(=O)Nc2ccc3c(c2)OCO3)c2ccccc21`, for which the cell count in assay [1] was 368. Besides, the inhibition in assay [1] is 3.1% (inactive); in assay [3], -7.2% (inactive); in assay [7] it was -16.8% (inactive); in assay [8] it was -13.5% (inactive). Moreover, in assay [2], the inhibition of aggregation was 1.5% (inactive). For the same compound, the results for the nuclei count in assay [2] and in assay [3] were 97.6% and 115%, respectively. Moreover, the fluorescence slope was -0.432 (inactive) in assay [4] and 0.00544 (inactive) in assay [6]. The NADPH fluorescence slope in assay [5] was 4e-05 (inactive).

For `COc1ccc(-c2nc(N3CCCC3)[nH]c(=O)c2C#N)cc1`, the cell count in assay [1] worked out at 373. Moreover, the inhibition in assay [1] was -48.5% (inactive); in assay [3], -50.2% (inactive); in assay [7], 18.9% (inactive); in assay [8] it was 13% (inactive). For the same compound, the inhibition of aggregation in assay [2] was -7.1% (inactive). Further, the results for the nuclei count in assay [2] and in assay [3] were 107% and 114%, respectively. Besides, the fluorescence slope is -0.471 (inactive) in assay [4] and 0.0047 (inactive) in assay [6]. For the same compound, the NADPH fluorescence slope in assay [5] was -1.8e-05 (inactive).

For `CCN(C(=O)CN1CCN(c2ccccc2OC)CC1)c1c(N)n(Cc2ccccc2)c(=O)[nH]c1=O`, the cell count in assay [1] worked out at 471. Further, the inhibition in assay [1] was 1.1% (inactive); in assay [3], -52.2% (inactive); in assay [7] it was 9.1% (inactive); in assay [8], 25.4% (inactive). For the same compound, the inhibition of aggregation in assay [2] is -18.1% (inactive). The nuclei count worked out at 63.9% in assay [2] and 102% in assay [3]. For the same compound, the fluorescence slope in assay [4] is -0.424 (inactive); in assay [6], 0.00639 (inactive). Further, in assay [5], the NADPH fluorescence slope is -0.000102 (inactive).

In the case of `O=C(CS(=O)(=O)Cc1ccccc1)Nc1nc2ccccc2s1`, the cell count in assay [1] was 425. Besides, the inhibition in assay [1] was -4% (inactive); in assay [3] it was 13.1% (inactive); in assay [7], 10.2% (inactive); in assay [8] it was 23.6% (inactive). In addition, the inhibition of aggregation in assay [2] is 8.1% (inactive). Besides, the nuclei count in assay [2] turned out to be 82.8%; in assay [3] it was 97%. Besides, the fluorescence slope was -0.487 (inactive) in assay [4] and 0.00544 (inactive) in assay [6]. For the same compound, in assay [5], the NADPH fluorescence slope was -3.1e-05 (inactive).

On to `CCCOc1ccc(C2c3c(oc4ccccc4c3=O)C(=O)N2CCCN2CCOCC2)cc1` (configuration not stated), for which the cell count in assay [1] stood at 559. The inhibition in assay [1] is 16.8% (inactive); in assay [3], -18.5% (inactive); in assay [7], 11.7% (inactive); in assay [8] it was 21.3% (inactive). In assay [2], the inhibition of aggregation was 26.2% (inactive). In addition, the nuclei count in assay [2] came out at 100%; in assay [3], 101%. The fluorescence slope was -0.413 (inactive) in assay [4] and 0.00521 (inactive) in assay [6]. The NADPH fluorescence slope in assay [5] was -1.1e-05 (inactive).

In the case of `CCCCc1ccc(NC(=O)COCC)cc1`, in assay [1], the cell count is 366. For the same compound, the inhibition was -2.7% (inactive) in assay [1], -34.5% (inactive) in assay [3], -24.8% (inactive) in assay [7] and -77.1% (inactive) in assay [8]. For the same compound, the inhibition of aggregation in assay [2] is -8.1% (inactive). Also, the nuclei count in assay [2] is 110%; in assay [3], 98.4%. Also, the results for the fluorescence slope in assay [4] and in assay [6] were -0.585 (inactive) and 0.00366 (inactive), respectively. Moreover, the NADPH fluorescence slope in assay [5] is 1.7e-05 (inactive).

Consider `Cc1ccc(Cn2c(SCC(C)C)nc3c2c(=O)n(C)c(=O)n3C)cc1`, for which the cell count in assay [1] came to 468. The inhibition in assay [1] was -1.3% (inactive); in assay [3], -65.5% (inactive); in assay [7] it was 16.7% (inactive); in assay [8] it was 14.4% (inactive). The inhibition of aggregation in assay [2] was -13.4% (inactive). Also, the nuclei count in assay [2] stood at 111%; in assay [3], 119%. In addition, the fluorescence slope in assay [4] is -0.468 (inactive); in assay [6], 0.00373 (inactive). The NADPH fluorescence slope in assay [5] was -0.000354 (inactive).

In the case of `C=CCn1c(COc2ccccc2F)nnc1SCC(=O)N1CC(=O)Nc2ccccc21`, the cell count in assay [1] came out at 390. Besides, the inhibition in assay [1] was -23.5% (inactive); in assay [3], 4% (inactive); in assay [7], -13.7% (inactive); in assay [8] it was -13.8% (inactive). Further, in assay [2], the inhibition of aggregation is 28% (inactive). Further, the values for the nuclei count in assay [2] and in assay [3] were 100% and 121%, respectively. Also, the fluorescence slope was -0.355 (inactive) in assay [4] and 0.00612 (inactive) in assay [6]. Further, the NADPH fluorescence slope in assay [5] was 2.1e-06 (inactive).

Take `CC(C(=O)NC1CCCCCC1)N(c1ccccc1)S(C)(=O)=O` (configuration not stated): the cell count in assay [1] is 370. In addition, the inhibition is 1.9% (inactive) in assay [1], -7.4% (inactive) in assay [3], 15.7% (inactive) in assay [7] and 3.26% (inactive) in assay [8]. Further, in assay [2], the inhibition of aggregation was 4.5% (inactive). Besides, the nuclei count in assay [2] is 108%; in assay [3], 97%. Moreover, the fluorescence slope in assay [4] was -0.548 (inactive); in assay [6], 0.00352 (inactive). The NADPH fluorescence slope in assay [5] was -0.000126 (inactive).

Consider `Cc1occc1C(=O)Nc1ccccc1NC(=O)c1ccoc1C`, for which the cell count in assay [1] was determined as 425. The inhibition in assay [1] is -11.5% (inactive); in assay [3] it was 40.5% (inactive); in assay [7], 12.7% (inactive); in assay [8] it was 24.7% (inactive). In addition, the inhibition of aggregation in assay [2] is 29.8% (inactive). Besides, the nuclei count in assay [2] stood at 87.4%; in assay [3], 90.2%. For the same compound, the fluorescence slope is -0.543 (inactive) in assay [4] and 0.00485 (inactive) in assay [6]. Moreover, the NADPH fluorescence slope in assay [5] was -3.1e-05 (inactive).
